Compound activity as filed in PubChem.
This is a sample that favours compounds with a hit; in the whole collection about 2.2% have one here.
FN deposit inh – fibronectin deposition inhibition. AH1F fibroblasts, Alexa488-fibronectin deposition fluorescence, overnight. inhibition, % at 12.6 µM. hit rate 0.086% among 350,000. AID 743247;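 active means mean inhibition across replicates of 30% or more, regardless of how many single replicates reach that level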;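 further: positive control wells lacked labelled fibronectin entirely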
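material = AH1F fibroblast monolayer depositing Alexa488-labelled fibronectin into matrix | amount = 10000 AH1F cells/well | buffer or medium = DMEM plus 2% serum, read in PBS | incubation = 1 h cell adhesion before compound, then overnight fibronectin incubation | detection = fluorescence at 485 nm excitation, 525 nm emission | evaluation = percent inhibition as loss of matrix-bound fibronectin fluorescence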
FGF22 binding – binders of recombinant human FGF22 by thermal shift. SYPRO orange fluorescence; percent of sucrose octasulfate shift, DMSO zero. activity (Tm shift, normalised), % at 9.99 µM. hit rate 1.5% among 340,000. AID 651658;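 active means mean Tm shift, scaled 0 neutral to 100 positive control, at about 1.3% or above, every replicate too, limit read from the data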
PGC1a acetyl inh – modulators of PGC1a acetylation. hit rate 0.17% among 350,000. inhibition, % at 15.6 µM. AID 651687. U2OS PGC1a acetylation, AlphaScreen anti-acetyl-lysine; with virally co-expressed GCN5 acetyltransferase;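 active means every replicate shows inhibition of at least 40%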;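 further: 0% = neutral control wells and 100% = positive control wells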
ERAP1 inh – blocks human ERAP1 aminopeptidase activity. recombinant ERAP1, Leu-AMC fluorescence, 60 min. inhibition, % at 10.7 µM. hit rate 0.15% among 340,000. AID 652197;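 active means mean replicate inhibition of at least 30%, or all replicates individually reaching that 30% level; inactive means mean below 30% and not every replicate reaching it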;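 further: 0% = neutral control wells and 100% = L-leucinethiol positive control wells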
Target sequence (Q9NZ08 whole entry, looked up): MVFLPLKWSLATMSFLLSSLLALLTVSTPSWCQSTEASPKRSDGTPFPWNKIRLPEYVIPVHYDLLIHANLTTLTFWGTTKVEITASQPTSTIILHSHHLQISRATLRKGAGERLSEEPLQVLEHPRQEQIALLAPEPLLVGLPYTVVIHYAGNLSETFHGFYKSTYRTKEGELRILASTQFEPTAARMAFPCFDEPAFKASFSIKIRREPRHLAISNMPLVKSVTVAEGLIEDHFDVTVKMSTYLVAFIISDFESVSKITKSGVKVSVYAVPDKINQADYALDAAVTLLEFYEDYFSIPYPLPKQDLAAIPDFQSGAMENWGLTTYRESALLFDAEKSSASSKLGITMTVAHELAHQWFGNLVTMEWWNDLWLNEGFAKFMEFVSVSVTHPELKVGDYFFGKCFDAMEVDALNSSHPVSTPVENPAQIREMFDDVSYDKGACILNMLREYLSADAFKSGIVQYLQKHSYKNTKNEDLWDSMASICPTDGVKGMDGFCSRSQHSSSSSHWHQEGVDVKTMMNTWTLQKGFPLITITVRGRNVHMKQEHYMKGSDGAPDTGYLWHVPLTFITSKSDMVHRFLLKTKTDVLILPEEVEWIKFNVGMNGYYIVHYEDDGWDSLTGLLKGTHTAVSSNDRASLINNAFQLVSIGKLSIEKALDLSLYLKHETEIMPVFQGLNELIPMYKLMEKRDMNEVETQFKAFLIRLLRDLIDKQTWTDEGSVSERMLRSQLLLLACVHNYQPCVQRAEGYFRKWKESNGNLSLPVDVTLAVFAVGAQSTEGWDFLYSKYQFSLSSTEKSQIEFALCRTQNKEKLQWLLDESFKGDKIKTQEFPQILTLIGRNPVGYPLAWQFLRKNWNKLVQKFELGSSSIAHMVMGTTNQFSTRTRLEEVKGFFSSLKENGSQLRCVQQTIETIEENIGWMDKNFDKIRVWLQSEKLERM
SIRT5 inh – blocks human SIRT5 desuccinylation of peptide; Purified SirT5, succinyl-peptide AMC, trypsin-coupled fluorescence; Q9NXA8; hit rate 1.1% among 330,000; inhibition, % at 15 µM; in the data active means inhibition above about 15%
Active calls of the source: *; x = no result shown; ! = not active in a repeat.

SMILES	FN deposit inh	FGF22 binding	PGC1a acetyl inh	ERAP1 inh	SIRT5 inh
C[C@@H]1CN([C@H](C)CO)C(=O)c2cccc(NS(=O)(=O)c3ccccc3)c2O[C@@H]1CN(C)Cc1ccc(-c2ccccc2)cc1	x	-0.6	6.4	-5.8	8.3
CCOC(=O)c1c[nH]n2c(=S)ncnc12	0.9	43.3*	x	2.5	x
Cc1ccc(N=Nc2c(N)nn(-c3ccccc3)c2N)cc1	-1.9	0.0	x	1.8	1.7
CC(=O)Oc1ccc(C(=O)Nc2cccc(-c3nnc(-c4ccco4)o3)c2)cc1	-2.3	0.2	x	7.5	-2.2
CCOc1cc(/C=N/Nc2ccc(C(=O)O)cc2)ccc1OC(=O)c1ccccc1C	-4.6	-0.7	13.1	-0.3	26.4*
C[C@@H]1CN([C@H](C)CO)C(=O)c2cccc(NC(=O)c3nc4ccccc4s3)c2O[C@@H]1CN(C)C(=O)NC1CCCCC1	11.6	-0.1	1.6	-2.7	34.1*
O=C(Nc1ccc(F)cc1)c1cc(-c2ccccc2)no1	-6.1	43.1*	x	1.2	-1.7
CCOC(=O)c1c(NC(=O)COc2ccccc2F)sc2c1CC(C)(C)NC2(C)C	4.4	18.5*	-2.9	1.2	-3.7
CCOC(=O)/C(C#N)=C1/C=Nc2ccccc2N1	-16.4	x	2.3	x	x
COc1ccc(C(CC(=O)Nc2ccccn2)N2Cc3ccccc3C2=O)cc1 (stereo not given)	-4.0	0.1	75.6*	-1.9	-4.3
O=C(c1ccccc1)N1CC[C@@H]2[C@H](CO)Nc3ccc(C#Cc4cccnc4)cc3[C@@H]21	-3.4	-0.2	-6.3	-0.8	-0.8
CC(=O)Nc1ccc(NC(=O)c2ccc(C3SCC(=O)N3CCc3ccccc3)cc2)cc1 (stereo not given)	-5.2	x	-1.1	x	x
COc1ccc2c3c(n(C)c2c1)[C@@H](CO)N(C)CC31CCN(S(=O)(=O)c2cn(C)cn2)CC1	x	x	2.4	x	x
CCC(=O)N1CC(=O)N2[C@H](C1)[C@H](c1ccc(C#CC3CCCCC3)cc1)[C@@H]2CO	x	-0.5	7.4	-5.4	-0.7
C[C@@H]1CCCCO[C@H](CN(C)C(=O)Nc2ccc(F)cc2)[C@@H](C)CN([C@H](C)CO)C(=O)c2cc(NC(=O)Nc3ccc(C(F)(F)F)cc3)ccc2O1	x	0.5	7.1	-4.1	-0.1
C/C=C/C(=O)OCC(=O)Nc1ccc(OC)c(OC)c1	x	43.2*	x	2.3	0.4
NC(=O)c1ccsc1NC(=O)COC(=O)CCOc1ccccc1	4.8	0.0	5.8	x	-0.2
C[C@@H]1CN([C@@H](C)CO)C(=O)CCCn2nncc2CO[C@H]1CN(C)S(=O)(=O)c1ccc2c(c1)OCCCO2	0.5	0.0	2.8	-3.6	20.5*!
COc1ccc(-n2c(CN3CCN(Cc4ccccc4)CC3)nc3ccc([N+](=O)[O-])cc3c2=O)c(OC)c1	-1.9	-0.2	9.0	x	34.8*
C[C@@H]1CCCCO[C@@H](CN(C)C(=O)Cc2ccccc2)[C@H](C)CN([C@H](C)CO)C(=O)c2cc(NS(=O)(=O)c3ccccc3)ccc2O1	-8.0	-0.2	6.1	-1.3	6.4
O=C(CN1C(=O)NC2(CCCC2)C1=O)N1CCc2ccccc2C1	-1.3	43.0*	x	-1.0	0.0
CCNC(=O)CSc1nnc(-c2cccs2)o1	2.8	0.1	5.9	5.2	17.8*
COc1cc(/C=C2/C(=O)NN(c3ccc(Cl)c(Cl)c3)C2=O)cc([N+](=O)[O-])c1O	-9.5	0.0	11.4	7.9	22.1*
CN(C)C(=O)c1ccc(-c2ccc(C3[C@@H]4CN(C(=O)Cc5ccccc5)C[C@H]3N4)cc2)cc1 (stereo not given in full)	2.6	x	11.3	-0.7	17.0*!
O=C(NC1CCS(=O)(=O)C1)c1cccc(Br)c1 (stereo not given)	-2.8	-0.1	x	0.9	17.3*
SMILES	FN deposit inh	FGF22 binding	PGC1a acetyl inh	ERAP1 inh	SIRT5 inh
O=C1c2ccccc2-c2nnc(-c3ccccc3)cc21	x	x	-4.8	x	x
N#CCC(=O)Nc1ncc(Cc2ccccc2Cl)s1	0.9	0.3	0.1	-3.6	15.4*
O=C(C[C@H]1CC[C@H]2[C@@H](COC[C@@H](O)CN2Cc2ccncc2)O1)NCc1ccccc1Cl	-5.5	0.0	6.0	-3.5	-0.2
O=C(CCCc1ccccn1)c1ccc(-c2ccccc2)cc1	0.2	44.3*	14.4	-0.3	x
CC1CN(C(=O)c2cc3c(=O)n4ccccc4nc3n2C)CC(C)O1 (stereo not given)	36.4*	0.0	x	37.9*	-63.3
COc1ccc(NC(=O)N(C)C[C@H]2Oc3ccc(NS(=O)(=O)c4ccc(Cl)cc4)cc3C(=O)N([C@@H](C)CO)C[C@H]2C)cc1	-13.7	-0.4	x	0.2	5.3
NS(=O)(=O)c1ccc(N/N=C/c2ccc(O)c(O)c2O)c([N+](=O)[O-])c1	10.7	0.3	4.9	0.8	16.2*
CC(C)C(=O)Nc1ccc2c(c1)C(=O)N(C)[C@H]1CC[C@@H](CC(=O)NCCCN(C)C)O[C@H]1CO2	-1.9	0.0	7.8	-0.3	-1.3
O=c1cnnc(N/N=C/C2CC=CCC2)[nH]1 (stereo not given)	-2.3	44.0*	x	4.9	0.5
C[C@H](CO)N1C[C@H](C)[C@H](CN(C)S(C)(=O)=O)Oc2c(NS(=O)(=O)c3ccc(F)cc3)cccc2C1=O	x	0.0	-1.6	0.1	-5.3
COc1ccc(S(=O)(=O)Nc2ccc(NC(C)=O)cc2)cc1OC	-2.4	x	13.9	x	x
CNC(=O)C[C@@H]1C(=O)N(Cc2ccccc2)CC1(C)C	-2.6	0.1	-15.0	-0.5	4.9
COC(=O)[C@@H]1[C@@H](CO)[C@@H]2Cn3c(ccc(-c4ccccc4F)c3=O)[C@@H]2N1C(=O)c1ccccn1	x	0.5	x	0.4	0.8
COc1ccc(S(=O)(=O)N(C)C[C@@H]2OCCCC[C@H](C)Oc3ccc(NS(=O)(=O)c4ccc(C)cc4)cc3C(=O)N([C@H](C)CO)C[C@@H]2C)cc1	x	-0.6	-39.8	-1.4	23.9*
C[C@H](CO)N1C[C@H](C)[C@@H](CN(C)C(=O)Nc2ccc(F)cc2)Oc2ccc(NC(=O)Cc3cn(C)c4ccccc34)cc2C1=O	4.8	-0.2	-8.0	0.6	-0.4
CC=Cc1ccc2n(c1=O)C[C@@H]1[C@@H](CO)[C@H](C(=O)N[C@H](C)c3ccccc3)[C@H]2N1Cc1ccncc1 (mixture of isomers)	x	0.0	x	1.1	-13.2
Nc1ccc(NC2C[C@@H](C(=O)O)NC2=O)cc1 (stereo not given in full)	1.8	43.4*	x	1.8	8.1
CCOC(=O)C1(CC2CC2)CCN(Cc2cn(C)c3ccccc23)CC1	-3.8	44.0*	x	-5.0	0.1
Cc1ccc(CNC(=O)C2CCCN(c3nc(C)cc(C)n3)C2)cc1 (stereo not given)	-3.9	43.4*	-2.9	2.5	-2.2
O=C(C[C@@H]1CC[C@H]2[C@@H](COC[C@@H](O)CN2Cc2ccccc2)O1)NCCc1ccccc1	-5.7	x	7.6	-0.6	-4.2
